Tn7 DDE FP: DD(E)-Tn7 binding inhibition, primary FP screen | inhibition, % at 8.3 µM | 370,000 tested, 0.13% active | FP displacement of FITC-Tn7 peptide from fibrin DD(E); 0% = median of compound wells per plate | P02675;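 active = inhibition above the mean of compounds falling within the control limits plus 3 SD of them, cut at about 14% in these data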
Target sequence (P02675 whole entry, looked up): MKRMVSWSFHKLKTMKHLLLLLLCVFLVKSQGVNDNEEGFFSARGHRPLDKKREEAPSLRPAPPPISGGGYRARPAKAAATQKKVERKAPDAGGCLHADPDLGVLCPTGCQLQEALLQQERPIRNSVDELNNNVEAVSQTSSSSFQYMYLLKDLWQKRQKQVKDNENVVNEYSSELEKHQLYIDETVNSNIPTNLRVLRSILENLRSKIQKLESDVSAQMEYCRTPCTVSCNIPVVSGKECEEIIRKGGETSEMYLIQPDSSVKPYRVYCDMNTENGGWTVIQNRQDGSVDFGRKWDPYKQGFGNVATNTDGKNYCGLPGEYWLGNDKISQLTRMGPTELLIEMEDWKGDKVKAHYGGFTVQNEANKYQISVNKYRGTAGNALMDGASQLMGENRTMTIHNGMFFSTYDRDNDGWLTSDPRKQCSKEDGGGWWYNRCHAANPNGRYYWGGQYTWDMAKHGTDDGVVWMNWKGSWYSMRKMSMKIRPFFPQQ
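Measure: % inhibition scaled between sample-field median and high-control FP; Test system: human fibrin DD(E); Quantity: 2 µM final DD(E) protein; Doses: one dose, 8.3 µM nominal; Schedule: compound with protein 10 min, then 3 h after probe, room temperature; Detection: fluorescence polarization; Medium: Tris buffer with calcium and detergent, pH 7.8.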
DDE Tn6 FP inh: inhibitors of Tn6 peptide binding to human fibrin DD(E). AID 720509. inhibition, % at 8.3 µM. 370,000 tested, 0.21% active. Fibrin DD(E) TRITC-Tn6 fluorescence polarization displacement. P02675;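 active = inhibition above a per-campaign cutoff: mean of compounds within control limits plus 3 SD, cut at about 15% in these data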
SIAE primary: blocks human sialic acid acetylesterase. Q9HAT2. SIAE FP-Rh probe binding, fluorescence polarization. inhibition, % at 9.66 µM. 370,000 tested, 0.69% active. AID 1053197;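 active = inhibition above a cutoff: mean of compounds within the control limits plus 3 SD of those, cut at about 17% in these data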
ABHD4 inh: inhibitors of mouse ABHD4. 370,000 tested, 0.54% active. inhibition, % at 8.92 µM. AID 720543. purified mABHD4, FP-Rh probe fluorescence polarization;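 active = inhibition exceeding the mean over every tested compound plus 3 SD, cut at about 30% in these data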
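Assay system: mouse ABHD4 enzyme, wild type / Also added: fluorescent activity-based probe FP-Rh / Doses: single nominal dose of 8.92 µM, 0.89% DMSO final / Timing: 45 min compound pre-incubation plus 60 min probe step, 25 °C / Signal: FP readout, ex 525 nm / em 598 nm / Control set: S159A mutant/DMSO as 100%, compound-well median as 0%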
TCR CD3 inh: inhibitors of human TCR-CD3 interaction. TAMRA-labeled TCR probe fluorescence, biochemical. inhibition, % at 9.4 µM. 360,000 tested, 0.37% active. AID 651800; in the data active = inhibition above about 19%;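 note: recombinant mutant TCR 2C K166C tagged with TAMRA read by polarization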
HTRA1 inh: HTRA1 (human) protease inhibition; recombinant HTRA1, FP-rhodamine activity-based probe, fluorescence polarization; inhibition, % at 5.96 µM; 340,000 tested, 0.5% active; AID 504803; in the data active = inhibition above about 36%
mABHD4 conf: ABHD4 (mouse) inhibition, FP confirmation; shares compounds with ABHD4 inh; purified mABHD4, FP-Rh probe fluorescence polarization; inhibition, % at 8.92 µM; 1,800 tested, 55% active;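 active = mean inhibition across replicates above the hit cutoff set in the primary screen, cut at about 30% in these data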
SIAE confirm: confirmation of human SIAE inhibitors | shares compounds with SIAE primary | SIAE FP-Rh activity-based probe, fluorescence polarization | inhibition, % at 9.66 µM | 2,300 tested, 13% active | AID 1117263;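 active = mean inhibition of the replicates above the hit cutoff set in the primary screen, cut at about 17% in these data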;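 note: inhibitors lower polarization as more probe stays unbound to SIAE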
Each line names hits and unclear results; the compound was inactive in the other large screens (follow-up assays come after a bar, where shown). Rows were chosen to be rich in hits. Some 1.8% of all compounds tested hit in one or more screens of this group.

O=C(NCCN1CCC2(CC1)C(=O)NCN2c1ccccc1)c1ccc(Cl)cc1	none (no result: HTRA1 inh)
CCCCn1c(O)c(/C=N/N2CCOCC2)c(=O)[nH]c1=S	SIAE primary 19 | SIAE confirm inactive
CCOC(=O)[C@]12Cc3cc(Cl)ccc3[C@H]1N(C1CCCCC1)C(=O)c1cc(OC)ccc12	none (no result: HTRA1 inh)
C[C@H](NC(=O)OCc1ccccc1)C(=O)NC(Cc1ccccc1)P(=O)(Oc1ccccc1)Oc1ccccc1 (some centres not stated)	none (no result: TCR CD3 inh, HTRA1 inh)
CC1(O)CCC2C3CCC4=CC(=O)CCC4=C3C=CC21C (configuration not stated)	SIAE primary 19 | SIAE confirm inactive
CC(C)OC(=O)C1C(c2ccc(I)cc2)CC2CCC1N2C (configuration not stated)	none (no result: HTRA1 inh)
O=C(NCCN1CCC2(CC1)C(=O)NCN2c1ccccc1)c1ccccc1F	none (no result: HTRA1 inh)
N#CC[N+]1(CCCNP2(=O)C=C(c3ccccc3)OC(c3ccccc3)=C2)CCOCC1	SIAE primary 18 | SIAE confirm inactive
COC1CC=C2CCN3CCC4=C(CC(=O)OC4)C23C1 (configuration not stated)	none (no result: HTRA1 inh)
COC(=O)C1=C(c2ccc(OCc3ccccc3)cc2)C[C@@H]2CC[C@H]1N2C(=O)NCc1ccc(C(C)(C)C)cc1	ABHD4 inh 33 | mABHD4 conf 50
O=P(Oc1ccccc1)(Oc1ccccc1)C(O)c1ccc(Cl)cc1 (configuration not stated)	ABHD4 inh 32 | mABHD4 conf inactive
COC(=O)C1=C(c2ccc(OCc3ccccc3)cc2)C[C@@H]2CC[C@H]1N2C(=O)NCc1cccc(OC)c1	ABHD4 inh 31 | mABHD4 conf 35
COCOC1CCC2C3CCC4=CC(=O)CCC4=C3C=CC12C (configuration not stated)	none
COC(=O)C1=C(c2ccc(OCc3ccccc3)cc2)C[C@@H]2CC[C@H]1N2C(=O)NCc1ccc(OC)cc1	ABHD4 inh 41 | mABHD4 conf 43
COc1cc(O)c(C(=O)O)c(-c2cc(O)c(O)cc2C)c1	ABHD4 inh 37 | mABHD4 conf 33
O=[N+]([O-])c1cc(O)c(O)c([N+](=O)[O-])c1	ABHD4 inh 74 | mABHD4 conf 50
OCC#CC[N+]1(CC#Cc2ccccc2)CCOCC1	none
CCCCCSc1cc(OC)c(CCN)cc1OC	SIAE primary 19 | SIAE confirm inactive
COC(=O)C1=C(c2ccc(OCc3ccccc3)cc2)C[C@@H]2CC[C@H]1N2C(=O)NCc1ccccc1	none
O=C(O)CCl	none (no result: HTRA1 inh)
COc1cc(C(=S)N2CCOCC2)cc(OC)c1OC(=O)Cc1ccccc1	SIAE primary 19 | SIAE confirm inactive
O=C(NCCN1CCC2(CC1)C(=O)NCN2c1ccccc1)c1cccs1	none (no result: HTRA1 inh)
CC(C)S(=O)(=O)N1Cc2ccc(Br)cc2-n2nncc2C1	none (no result: HTRA1 inh)
COc1ccc(C(O)P(=O)(Oc2ccccc2)Oc2ccccc2)cc1 (configuration not stated)	none
COC(=O)C1=C(c2cccc(OCc3ccccc3)c2)C[C@@H]2CC[C@H]1N2C(=O)NCc1ccc(OC)cc1	none
CCOP(=O)(OCC)C(NC(=O)c1ccccc1C)C(Cl)(Cl)Cl (configuration not stated)	SIAE primary 19 | SIAE confirm inactive
O=C(c1ccccc1)N1Cc2cc(Br)ccc2-n2nncc2C1	none (no result: HTRA1 inh)
Cc1cc(OCC(=O)O)c2c3c(c(=O)oc2c1)CCCC3	none
COc1cc(/C=C/c2nc3ccccc3c(=O)n2-c2ccc(O)cc2)ccc1O	ABHD4 inh 39 | mABHD4 conf 45
COC(=O)C1=C(c2ccc(OCc3ccccc3)cc2)C[C@@H]2CC[C@H]1N2C(=O)NCc1ccc2c(c1)OCO2	ABHD4 inh 51 | mABHD4 conf 33
CCCCCCn1c(O)c(C=Nc2ccccc2N2CCOCC2)c(=O)[nH]c1=S	none (no result: HTRA1 inh)
Cc1ccc(-n2c(=S)[nH]c3ccc(C)cc3c2=O)cc1	ABHD4 inh 46 | mABHD4 conf 33
O=C1CC(c2cccnc2)=NN1c1ccccc1	SIAE primary 28 | SIAE confirm inactive
Cc1cc(OCC(=O)N2CCC(C(N)=O)CC2)c2c3c(c(=O)oc2c1)CCCC3	SIAE primary 18 | SIAE confirm inactive
